pEC50: −log10 of the molar value. Active and inactive are the calls of the source. No cut-off for these calls is given here.

For series [1], the system named is Human immunodeficiency virus 1. The series is described as follows: Antiviral activity against HIV1 ADA in human PBMC assessed as reduction of p24 antigen levels after 4 days of infection. Format: functional, organism-based. A digest of the protocol:
(§1)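 PBMCs cultured 6 days with IL-2 (100 U/ml) plus RAPA, then exposed 2 h to HIV-1 ADA (R5) or IIIb (X4) at MOI 0.001, washed three times with PBS, and kept in IL-2 medium with drugs. p24 in supernatant by ELISA on day 4 after infection. Means ± SD of independent experiments.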

In series [2] the test system is Human immunodeficiency virus 1. The series is described as follows: Antiviral activity against HIV1 R5 in human PBMC assessed as fractional inhibition of viral replication at 2 nM. The series is classed as functional. The essentials:
(§2)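 Fixed-ratio combination in PBMC p24 infectivity assays (RAPA pretreatment, MOI 0.001, p24 ELISA day 4). Each drug tested alone in twofold dilutions, RAPA 0.125–2 nM and T-20 2.5–40 nM, and in a 1/20 RAPA/T-20 molar ratio. Median-effect (Chou) analysis gave Dm, m, r, combination index and dose reduction index.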

Series [3] has as its system PBMC. The series is described as follows: Effect on cell viability of human PBMC at 0.03 to 1 nM after 14 days by trypan blue staining. The series is classed as cell-based. As to conditions: 336 h, 0.001 µM. A digest of the protocol: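 PBMCs cultured with IL-2 and RAPA for 14 days; viability by trypan blue staining. Means ± SD from seven donors.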
In series [4] the test system is Human immunodeficiency virus 1. In words: Antiviral activity against HIV1 R5 assessed as inhibition of cell-cell fusion between R5-envelope expressing HEK293T cells and CD8 depleted human PBMCs pretreated for 6 days. Format: functional, organism-based. To be noted: Human immunodeficiency virus 1, R5, HEK-293T. The essentials:
(§3)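 Target cells were CD8-depleted PBMCs pretreated 6 days with RAPA and labeled with calcein-AM. Effectors were 293T cells transfected with JRFL (R5) or HXB2 (X4) Env plus Rev, loaded with CMTMR on day 2. Cells cocultured 1:3 ± T-20 for 2.5 h at 37°C in HEPES-DMEM pH 7.2 with BSA 1 mg/ml. Double-positive cells scored by microscopy, ≥100 cells, normalized to no-T-20 fusion. EC50 from F = 100/(1 + Ci/EC50).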

For series [5], the system named is Human immunodeficiency virus 1. The series is described as follows: Antiviral activity against HIV1 R5 in human PBMC assessed as fractional inhibition of viral replication at 0.250 nM. The series is classed as functional. A digest of the protocol:
as §2

Series [6] has as its system PBMC. In words: Reduction of CD4 density on human PBMC at 1 nM after 6 days by quantitative fluorescence-activated cell sorting. The arrangement: scale not given: the % may be the effect or the level left. Format: functional. The essentials: (§4)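 PBMCs cultured 6 days with IL-2 and RAPA. Blocked 30 min at room temperature (PBS with 2% human serum, 5% horse serum, 0.1% azide), then stained 30 min with PE antibodies. Surface molecules per cell from FL-2 by Quantibrite-PE bead regression, PE/antibody ratio 1:1. Means ± SD from seven donors; Student's t test versus untreated.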

Series [7] concerns Human immunodeficiency virus 1. The series is described as follows: Antiviral activity against HIV1 R5 in human PBMC assessed as fractional inhibition of viral replication. Format: functional, organism-based. As to conditions: Human immunodeficiency virus 1, R5. The essentials: as §2
In series [8] the test system is Human immunodeficiency virus 1. The series is described as follows: Antiviral activity against HIV1 X4 assessed as inhibition of cell-cell fusion between X4-envelope expressing HEK293T cells and CD8 depleted human PBMCs pretreated for 6 days. Format: functional, organism-based. As to conditions: Human immunodeficiency virus 1, X4, HEK-293T. A digest of the protocol:
as §3

Series [9] relates to PBMC. In words: Reduction of CXCR4 density on human PBMC at 0.1 to 1 nM after 6 days by quantitative fluorescence-activated cell sorting. Format: functional, cell-based. A digest of the protocol: as §4
The subject of series [10] is PBMC. The series is described as follows: Reduction of CCR5 density on human sPBMC at 0.1 to 1 nM after 6 days by quantitative fluorescence-activated cell sorting. The series is classed as functional, cell-based. A digest of the protocol:
as §4

Series [11] concerns Human immunodeficiency virus 1. In words: Antiviral activity against HIV1 R5 in human PBMC assessed as fractional inhibition of viral replication at 0.5 nM. Format: functional. The essentials:
as §2

Series [12] relates to Human immunodeficiency virus 1. The series is described as follows: Antiviral activity against HIV1 R5 in human PBMC assessed as fractional inhibition of viral replication at 0.125 nM. The series is classed as functional. A digest of the protocol:
as §2

Series [13] relates to Human immunodeficiency virus 1. The series is described as follows: Antiviral activity against HIV1 ADA in human PBMC assessed as reduction of p24 antigen levels. To be noted: Human immunodeficiency virus 1, ADA. Format: functional, organism-based. The essentials:
as §1

In series [14] the test system is PBMC. In words: Effect on cell viability of human PBMC pretreated for 14 days by trypan blue staining. As to conditions: 336 h.
Series [15] concerns Human immunodeficiency virus 1. In words: Antiviral activity against HIV1 R5 in human PBMC assessed as fractional inhibition of viral replication at 1 nM. Format: functional. The essentials: as §2
Series [16] has as its system Human immunodeficiency virus 1. In words: Antiviral activity against HIV1 R5 in human PBMC assessed as fractional inhibition of viral replication at 5 nM. The series is classed as functional. A digest of the protocol: as §2
Series [17] has as its system Human immunodeficiency virus 1. The series is described as follows: Antiviral activity against HIV1 R5 in human PBMC assessed as fractional inhibition of viral replication at 40 nM. The series is classed as functional. The essentials: as §2
The subject of series [18] is Human immunodeficiency virus 1. The series is described as follows: Antiviral activity against HIV1 X4 in human PBMC assessed as reduction of p24 antigen levels. The series is classed as functional, organism-based. As to conditions: Human immunodeficiency virus 1, X4. A digest of the protocol: as §1
Series [19] relates to Human immunodeficiency virus 1. In words: Antiviral activity against HIV1 R5 in human PBMC assessed as fractional inhibition of viral replication at 2.5 nM. The series is classed as functional. The essentials:
as §2

The subject of series [20] is Human immunodeficiency virus 1. The series is described as follows: Antiviral activity against HIV1 R5 in human PBMC assessed as fractional inhibition of viral replication at 10 nM. The series is classed as functional. A digest of the protocol:
as §2

Series [21] concerns Human immunodeficiency virus 1. In words: Antiviral activity against HIV1 R5 in human PBMC assessed as fractional inhibition of viral replication at 20 nM. The series is classed as functional. The essentials:
as §2

For the molecule `CO[C@H]1C[C@@H]2CC[C@@H](C)[C@@](O)(O2)C(=O)C(=O)N2CCCC[C@H]2C(=O)O[C@H]([C@H](C)C[C@@H]2CC[C@@H](O)[C@H](OC)C2)CC(=O)[C@H](C)/C=C(\C)[C@@H](O)[C@@H](OC)C(=O)[C@H](C)C[C@H](C)/C=C/C=C/C=C/1C` [SIROLIMUS], the result (in [1]; in the series with PBMC [10]) was Active. Besides, the Activity in series [2] is on record as 0.92; in the series with PBMC [3] it was “Non-toxic”; in series [5], 0.66; in the series on PBMC [6], 15%; in [11], 0.78; in [12], 0.34. For the same molecule, the Activity result in the series on PBMC [14] is “Non-toxic”; in [15], 0.85. Besides, the pEC50 was 10.00 in series [4], 9.74 in series [7], 8.89 in [8] and 9.82 in series [13]. For the same molecule, the outcome in the series with PBMC [9] was inactive.

With enfuvirtide, the pEC50 in [7] was 7.89; in [18], 8.60; in [13], 8.00. Further, the Activity in [16] came to 0.24; in [17] it was 0.73; in [19], 0.23; in [20] it was 0.5; in series [21], 0.57.

As a reminder, the pEC50 is the negative decadic logarithm of the EC50, by convention in mol/L.

The values are drawn from ChEMBL document CHEMBL1157364, “Rapamycin reduces CCR5 density levels on CD4 T cells, and this effect results in potentiation of enfuvirtide (T-20) against R5 strains of human immunodeficiency virus type 1 in vitro” (Antimicrob Agents Chemother, 2007).
